From ChEMBL document CHEMBL1759839, “Synthesis, biopharmaceutical characterization, antimicrobial and antioxidant activities of 1-(4'-O-β-D-glucopyranosyloxy-2'-hydroxyphenyl)-3-aryl-propane-1,3-diones” (2011)
Converted amounts (≈) assume the structure as drawn.

Tests used:
Format in all cases: functional
Nakaseomyces glabratus = assay: Antifungal activity against Candida glabrata ATCC 36583 after 48 hrs; conditions: ATCC 36583, 48 h
Procedure, shortened: (§1)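 Yeasts grown on Sabouraud dextrose agar, then in Sabouraud liquid medium at 36 °C overnight. Inoculum diluted in MOPS-buffered RPMI-1640 with L-glutamine, pH 7, to 2.5 × 10³ cfu/mL final. Twofold dilutions were made from a 20 mg/mL DMSO stock, with fluconazole as reference and DMSO at most 12.5% final. Incubated at 36 °C, humid, and read visually at 48 h. MIC was the lowest concentration giving no visible turbidity.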

[1] = system: Radical scavenging activity; assay: Antioxidant activity assessed as DPPH free radical scavenging activity after 20 mins by spectrophotometric analysis; parameters: concentration or dose not given beside the values
Procedure, shortened: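 Reduction of methanolic DPPH radical, with absorbance recorded at 516 nm and run in triplicate. Percent scavenging was calculated from the initial and final absorbance of each solution.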

Pseudomonas aeruginosa = assay: Antibacterial activity against Pseudomonas aeruginosa ATCC 27853 after 24 hrs; conditions: ATCC 27853, 24 h
Procedure, shortened: (§2)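 Twofold broth dilution MIC in Mueller-Hinton broth, pH 6.9, inoculum (1-2) × 10³ cells/mL. Compounds and ampicillin trihydrate were dissolved in DMSO at 20 mg/mL stock and serially diluted from 20 down to 0.005. […] Plates incubated at 36 °C with a humid chamber and read visually after 24 h. MIC was the lowest concentration with no visible turbidity.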

Candida albicans = assay: Antifungal activity against Candida albicans ATCC 10231 after 48 hrs; conditions: ATCC 10231, 48 h; procedure, shortened: as §1
Escherichia coli [2] = assay: Antibacterial activity against Escherichia coli ATCC […] after 24 hrs; procedure, shortened: as §2
Staphylococcus aureus = assay: Antibacterial activity against Staphylococcus aureus ATCC 25923 after 24 hrs; conditions: ATCC 25923, 24 h; procedure, shortened: as §2
Bacillus subtilis = assay: Antibacterial activity against Bacillus subtilis ATCC 6633 after 24 hrs; conditions: ATCC 6633, 24 h; procedure, shortened: as §2
Escherichia coli [3] = assay: Antibacterial activity against Escherichia coli ATCC […]; procedure, shortened: as §2

SMILES: O=C(CC(=O)c1ccc(O[C@@H]2O[C@H](CO)[C@@H](O)[C@H](O)[C@H]2O)cc1O)c1ccccc1
- MIC (Nakaseomyces glabratus): 2500 µg/mL (≈ 5980 µM)
- Activity [1]: 81.2%
- MIC (Pseudomonas aeruginosa): 150 µg/mL (≈ 359 µM)
- MIC (Candida albicans): 2500 µg/mL (≈ 5980 µM)
- MIC (Escherichia coli [2]): 1250 µg/mL (≈ 2990 µM)
- MIC (Staphylococcus aureus): 300 µg/mL (≈ 717 µM)
- MIC (Bacillus subtilis): 150 µg/mL (≈ 359 µM)

SMILES: OC(Cn1cncn1)(Cn1cncn1)c1ccc(F)cc1F [FLUCONAZOLE]
- MIC (Nakaseomyces glabratus): 10 µg/mL (≈ 32.7 µM)
- MIC (Candida albicans): 10 µg/mL (≈ 32.7 µM)

SMILES: O=C(CC(=O)c1ccc(O[C@@H]2O[C@H](CO)[C@@H](O)[C@H](O)[C@H]2O)cc1O)c1ccc(Cl)cc1
- MIC (Nakaseomyces glabratus): 5000 µg/mL (≈ 11000 µM)
- Activity [1]: 84.3%
- MIC (Pseudomonas aeruginosa): 20 µg/mL (≈ 44.2 µM)
- MIC (Candida albicans): 150 µg/mL (≈ 331 µM)
- MIC (Escherichia coli [2]): 70 µg/mL (≈ 155 µM)
- MIC (Staphylococcus aureus): 150 µg/mL (≈ 331 µM)
- MIC (Bacillus subtilis): 300 µg/mL (≈ 662 µM)

SMILES: COc1cccc(C(=O)CC(=O)c2ccc(O[C@@H]3O[C@H](CO)[C@@H](O)[C@H](O)[C@H]3O)cc2O)c1
- MIC (Nakaseomyces glabratus): 5000 µg/mL (≈ 11200 µM)
- Activity [1]: 77.3%
- MIC (Pseudomonas aeruginosa): 5000 µg/mL (≈ 11200 µM)
- MIC (Candida albicans): 10000 µg/mL (≈ 22300 µM)
- MIC (Escherichia coli [2]): 2500 µg/mL (≈ 5580 µM)
- MIC (Staphylococcus aureus): 625 µg/mL (≈ 1390 µM)
- MIC (Bacillus subtilis): 150 µg/mL (≈ 335 µM)

SMILES: Cc1cccc(C(=O)CC(=O)c2ccc(O[C@@H]3O[C@H](CO)[C@@H](O)[C@H](O)[C@H]3O)cc2O)c1
- MIC (Nakaseomyces glabratus): 10000 µg/mL (≈ 23100 µM)
- Activity [1]: 79.5%
- MIC (Pseudomonas aeruginosa): 10000 µg/mL (≈ 23100 µM)
- MIC (Candida albicans): 2500 µg/mL (≈ 5780 µM)
- MIC (Escherichia coli [2]): 5000 µg/mL (≈ 11600 µM)
- MIC (Staphylococcus aureus): 20 µg/mL (≈ 46.3 µM)
- MIC (Bacillus subtilis): 2500 µg/mL (≈ 5780 µM)

SMILES: O=C(CC(=O)c1ccccc1Cl)c1ccc(O[C@@H]2O[C@H](CO)[C@@H](O)[C@H](O)[C@H]2O)cc1O
- MIC (Nakaseomyces glabratus): 5000 µg/mL (≈ 11000 µM)
- Activity [1]: 89.1%
- MIC (Pseudomonas aeruginosa): 20 µg/mL (≈ 44.2 µM)
- MIC (Candida albicans): 5000 µg/mL (≈ 11000 µM)
- MIC (Escherichia coli [2]): 20 µg/mL (≈ 44.2 µM)
- MIC (Staphylococcus aureus): 150 µg/mL (≈ 331 µM)
- MIC (Bacillus subtilis): 1250 µg/mL (≈ 2760 µM)

SMILES: O=C1O[C@H]([C@@H](O)CO)C(O)=C1O
- Activity [1]: 98%

SMILES: CC1(C)S[C@@H]2[C@H](NC(=O)[C@H](N)c3ccccc3)C(=O)N2[C@H]1C(=O)O [AMPICILLIN]
- MIC (Pseudomonas aeruginosa): 5 µg/mL (≈ 14.3 µM)
- MIC (Escherichia coli [2]): 10 µg/mL (≈ 28.6 µM)
- MIC (Staphylococcus aureus): 19 µg/mL (≈ 54.4 µM)
- MIC (Bacillus subtilis): 5 µg/mL (≈ 14.3 µM)

SMILES: Cc1ccc(C(=O)CC(=O)c2ccc(O[C@@H]3O[C@H](CO)[C@@H](O)[C@H](O)[C@H]3O)cc2O)cc1
- MIC (Nakaseomyces glabratus): 5000 µg/mL (≈ 11600 µM)
- Activity [1]: 82%
- MIC (Pseudomonas aeruginosa): 5000 µg/mL (≈ 11600 µM)
- MIC (Candida albicans): 5000 µg/mL (≈ 11600 µM)
- MIC (Escherichia coli [2]): 5000 µg/mL (≈ 11600 µM)
- MIC (Staphylococcus aureus): 625 µg/mL (≈ 1450 µM)
- MIC (Bacillus subtilis): 2500 µg/mL (≈ 5780 µM)

SMILES: O=C(CC(=O)c1ccc(O[C@@H]2O[C@H](CO)[C@@H](O)[C@H](O)[C@H]2O)cc1O)c1cccc(Cl)c1
- MIC (Nakaseomyces glabratus): 10000 µg/mL (≈ 22100 µM)
- Activity [1]: 83.5%
- MIC (Pseudomonas aeruginosa): 1250 µg/mL (≈ 2760 µM)
- MIC (Candida albicans): 10000 µg/mL (≈ 22100 µM)
- MIC (Escherichia coli [2]): 20 µg/mL (≈ 44.2 µM)
- MIC (Staphylococcus aureus): 150 µg/mL (≈ 331 µM)
- MIC (Bacillus subtilis): 625 µg/mL (≈ 1380 µM)

SMILES: COc1ccc(C(=O)CC(=O)c2ccc(O[C@@H]3O[C@H](CO)[C@@H](O)[C@H](O)[C@H]3O)cc2O)cc1
- MIC (Nakaseomyces glabratus): 2500 µg/mL (≈ 5580 µM)
- Activity [1]: 73.5%
- MIC (Pseudomonas aeruginosa): 30 µg/mL (≈ 66.9 µM)
- MIC (Candida albicans): 1250 µg/mL (≈ 2790 µM)
- MIC (Escherichia coli [3]): 5000 µg/mL (≈ 11200 µM)
- MIC (Escherichia coli [2]): 5000 µg/mL (≈ 11200 µM)
- MIC (Staphylococcus aureus): 2500 µg/mL (≈ 5580 µM)
- MIC (Bacillus subtilis): 2500 µg/mL (≈ 5580 µM)
